In ChEMBL document CHEMBL4196022, “Alkynyl-containing phenylthiazoles: Systemically active antibacterial agents effective against methicillin-resistant Staphylococcus aureus (MRSA)” (Eur J Med Chem, 2018):
Values after ≈ are worked out from the molar mass of the structure shown.

Tests used:
Staphylococcus aureus [1] = assay: Bactericidal activity against methicillin-resistant Staphylococcus aureus USA300 up to 18 hrs by broth microdilution assay; type: functional; conditions: USA300, 18 h, read-out: MBC99.9
Rattus norvegicus = assay: AUC in Sprague-Dawley rat at 2 uM administered as single iv bolus dose by LC-MS/MS analysis; type: ADME, organism-based; conditions: in vivo
In short: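 Male naïve Sprague-Dawley rats (three animals) received an IV bolus of a 2 μM solution. EDTA-K2 blood was sampled over 12 h post dose. Plasma was protein-precipitated with acetonitrile and quantified by LC/MS/MS. Parameters came from two-compartmental pharmacokinetic analysis.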

Staphylococcus aureus [2] = assay: Ratio of MBC to MIC for methicillin-resistant Staphylococcus aureus NRS119; type: functional
In short: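 MBC/MIC ratio. […] MBC by plating no-growth wells onto tryptic soy agar at 37 °C for at least 18 h; taken as the concentration giving 99.9% growth inhibition.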

C/C(=N\NC(=N)N)c1sc(-c2ccc(C#CC3CC3)cc2)nc1C
MBC (Staphylococcus aureus [1]): 4 µg/mL (≈ 11.9 µM) | AUC (Rattus norvegicus): 690 ng·h/mL | Ratio (Staphylococcus aureus [2]): <=3
